According to ChEMBL document CHEMBL1130319, “Preparation, DNA binding, and in vitro cytotoxicity of a pair of enantiomeric platinum(II) complexes, [(R)- and (S)-3-aminohexahydroazepine]dichloroplatinum(II). Crystal structure of the S enantiomer” (J Med Chem, 1997):

Columns and labels:
Type in all cases: functional, cell-based
DU-145 [1] = experiment: In vitro cytotoxicity was determined by using cultures of human prostate (DU145) cancer cells by MTT assay
Method in brief: (§1)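 Monolayers in RPMI 1640 with 10% FCS, 37 °C, 7.5% CO2/5% O2/85% N2. Trypsinized, 5000 cells/well, 24 h preincubation. Complexes in 0.9% NaCl saline, final 0–200 μM, 96 h exposure; washed. MTT 1 mg/mL in FCS-free medium, 4 h at 37 °C, formazan in 2-propanol, OD 570 nm. Viability % of untreated; 4 or 6 replicates; IR50 from dose-response curves.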

BL13/0 [2] = experiment: In vitro cytotoxicity was determined by using cultures of human bladder (BL13/0) cancer cells by SRB assay
Method in brief: (§2)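 Cells grown in RPMI 1640/10% FCS under 7.5% CO2, 5% O2. Seeded at 5000 cells/well for 24 h, then given complexes (saline stock diluted in medium) at final 0–200 μM for 96 h. Fixed in cold 10% TCA 30 min at 4 °C, stained with 0.4% SRB in 1% acetic acid 15 min, dye solubilized in 10 mM Tris, A570. Percent of control from 4 or 6 replicates; IR50 read from curves.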

PC-9 [3] = experiment: In vitro cytotoxicity was determined by using cultures of human lung (PC9) cancer cells by MTT assay; method in brief: as §1
PC-9 [4] = experiment: In vitro cytotoxicity was determined by using cultures of human resistant lung (PC9cisR) cancer cells by MTT assay; method in brief: as §1
PC-9 [5] = experiment: In vitro cytotoxicity was determined by using cultures of human resistant lung (PC9cisR) cancer cells by SRB assay; method in brief: as §2
BL13/0 [6] = experiment: In vitro cytotoxicity was determined by using cultures of human bladder (BL13/0) cancer cells by MTT assay; method in brief: as §1
DU-145 [7] = experiment: In vitro cytotoxicity was determined by using cultures of human prostate (DU145) cancer cells by SRB assay; method in brief: as §2
PC-9 [8] = experiment: In vitro cytotoxicity was determined by using cultures of human lung (PC9) cancer cells by SRB assay; method in brief: as §2

Substance	IC50 (DU-145 [1])	IC50 (BL13/0 [2])	IC50 (PC-9 [3])	IC50 (PC-9 [4])	IC50 (PC-9 [5])	IC50 (BL13/0 [6])	IC50 (DU-145 [7])	IC50 (PC-9 [8])
CISPLATIN	1.8 µM	9.5 µM	1.4 µM	11.7 µM	> 17.5 µM	1.9 µM	1 µM	–
8,8-platinumdichloro-(6R)-1,7-diazoniabicyclo[4.2.1]nonane	2.9 µM	7.2 µM	5.9 µM	16 µM	27.3 µM	1.3 µM	3.3 µM	11 µM
